Results reported in ChEMBL document CHEMBL1156715, “Synthesis of new 3-pyridinecarboxylates of potential vasodilation properties” (Eur J Med Chem, 2008).

Tested on: Aorta
Test: Vasodilation activity in Wistar rat thoracic aorta assessed as reduction of norepinephrine hydrochloride-induced contracture after 2 hrs
Format: functional, tissue-based
In short: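 Endothelium-denuded aortic preparations (functional endothelium removed, confirmed by <10% acetylcholine relaxation of pre-contracted aorta) equilibrated 2 h under 2 g resting tension. Contraction to norepinephrine hydrochloride (3 × 10^-7 to 3 × 10^-3 M) recorded isometrically before and after increasing test concentrations. DMSO stock 50 mg/ml; DMSO-only controls. IC50 = concentration giving 50% reduction of maximal norepinephrine contracture.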

SMILES	IC50
CCOC(=O)c1c(-c2ccc(F)cc2)cc(-c2ccccc2)nc1N	335 µM
CCOC(=O)c1c(-c2ccc(C)cc2)cc(-c2ccccc2)nc1N1CCCCC1	175 µM
CCOC(=O)c1c(-c2ccc(F)cc2)cc(-c2ccccc2)nc1Nc1ccccc1	367 µM
CCOC(=O)c1c(-c2ccc(C)cc2)cc(-c2ccccc2)nc1N1CCN(c2nc(-c3ccccc3)cc(-c3ccc(C)cc3)c2C(=O)OCC)CC1	229 µM
CCOC(=O)c1c(-c2ccc(F)cc2)cc(-c2ccccc2)nc1N1CCOCC1	146 µM
CCOC(=O)c1c(-c2ccc(C)cc2)cc(-c2ccccc2)nc1N1CCOCC1	340 µM
CCOC(=O)c1c(-c2ccc(C)cc2)cc(-c2ccccc2)nc1Nc1ccc(OC)cc1	233 µM
CCOC(=O)c1c(-c2ccc(F)cc2)cc(-c2ccccc2)nc1Nc1ccc(OC)cc1	254 µM
CCOC(=O)c1c(-c2ccc(C)cc2)cc(-c2ccccc2)nc1Nc1ccc(Cl)cc1	266 µM
CCOC(=O)c1c(-c2ccc(C)cc2)cc(-c2ccccc2)nc1N	327 µM
CCOC(=O)c1c(-c2ccc(F)cc2)cc(-c2ccccc2)nc1Nc1ccc(Cl)cc1	715 µM
CCOC(=O)c1c(-c2ccc(F)cc2)cc(-c2ccccc2)nc1N1CCCCC1	346 µM
